These results are taken from ChEMBL document CHEMBL3822433, “Discovery of N-(3-fluoro-4-methylsulfonamidomethylphenyl)urea as a potent TRPV1 antagonistic template” (Bioorg Med Chem Lett, 2016).

Common to all, as to type: cell-based
Experiment [1] deals with T1, Transient receptor potential cation channel subfamily V member 1 (Homo sapiens, UniProt Q8NER1). Put plainly: Displacement of [3H]-resiniferatoxin from human TRPV1 expressed in CHO cells incubated for 60 mins by scintillation counting analysis. A digest of the protocol: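 Competition binding against [3H]-resiniferatoxin using human TRPV1 heterologously expressed in CHO cells; Ki reported. Mean ± SEM of at least three experiments.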

For experiment [2], the target named is T1, Transient receptor potential cation channel subfamily V member 1. The experiment can be described thus: Antagonist activity at human TRPV1 expressed in CHO cells assessed as inhibition of capsaicin-induced 45Ca2+ uptake incubated for 5 mins by liquid scintillation counting analysis.
The target is the same in experiment [3]. Put plainly: Agonist activity at human TRPV1 expressed in CHO cells assessed as 45Ca2+ uptake incubated for 5 mins by liquid scintillation counting analysis. A digest of the protocol: (§1)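 Human TRPV1 heterologously expressed in CHO cells; 45Ca2+ uptake measured. Maximal response defined with saturating capsaicin (1 μM). Mean ± SEM of at least three experiments. Where shown, % agonism refers to test concentrations of 3–30 μM.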

For experiment [4] the target is unchanged. The experiment can be described thus: Agonist activity at human TRPV1 expressed in CHO cells assessed as 45Ca2+ uptake at 3 to 30 uM incubated for 5 mins by liquid scintillation counting analysis. A digest of the protocol: as §1
Experiment [5] has the same target. The experiment can be described thus: Antagonist activity at human TRPV1 expressed in CHO cells assessed as inhibition of capsaicin-induced 45Ca2+ uptake at 3 to 30 uM incubated for 5 mins by liquid scintillation counting analysis.
Experiment [6] has the same target. Put plainly: Antagonist activity at human TRPV1 expressed in CHO cells assessed as inhibition of capsaicin-induced 45Ca2+ uptake preincubated for 15 mins prior to capsaicin challenge measured after 5 mins by liquid scintillation counting analysis. A digest of the protocol: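 Human TRPV1 heterologously expressed in CHO cells; cells pre-incubated with antagonist for 15 min, then challenged with capsaicin (30 nM) and 45Ca2+ uptake measured. Dose-dependent inhibition was used to derive Ki(ant), correcting for capsaicin–antagonist competition. Values are mean ± SEM of at least three experiments.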

Experiment [7] shares this target. Put plainly: Antagonist activity at human TRPV1 expressed in CHO cells assessed as inhibition of capsaicin-induced 45Ca2+ uptake preincubated for 30 mins prior to capsaicin challenge measured after 5 mins by liquid scintillation counting analysis. In a few lines: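 CHO cells heterologously expressing human TRPV1 were given a 30 min pre-incubation with antagonist before challenge with capsaicin (30 nM). Capsaicin-stimulated 45Ca2+ uptake was read out, and Ki(ant) was derived from dose-dependent inhibition, allowing for competition with capsaicin. Values are mean ± SEM, with n ≥ 3 experiments.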

T1 sequence (Q8NER1 whole entry): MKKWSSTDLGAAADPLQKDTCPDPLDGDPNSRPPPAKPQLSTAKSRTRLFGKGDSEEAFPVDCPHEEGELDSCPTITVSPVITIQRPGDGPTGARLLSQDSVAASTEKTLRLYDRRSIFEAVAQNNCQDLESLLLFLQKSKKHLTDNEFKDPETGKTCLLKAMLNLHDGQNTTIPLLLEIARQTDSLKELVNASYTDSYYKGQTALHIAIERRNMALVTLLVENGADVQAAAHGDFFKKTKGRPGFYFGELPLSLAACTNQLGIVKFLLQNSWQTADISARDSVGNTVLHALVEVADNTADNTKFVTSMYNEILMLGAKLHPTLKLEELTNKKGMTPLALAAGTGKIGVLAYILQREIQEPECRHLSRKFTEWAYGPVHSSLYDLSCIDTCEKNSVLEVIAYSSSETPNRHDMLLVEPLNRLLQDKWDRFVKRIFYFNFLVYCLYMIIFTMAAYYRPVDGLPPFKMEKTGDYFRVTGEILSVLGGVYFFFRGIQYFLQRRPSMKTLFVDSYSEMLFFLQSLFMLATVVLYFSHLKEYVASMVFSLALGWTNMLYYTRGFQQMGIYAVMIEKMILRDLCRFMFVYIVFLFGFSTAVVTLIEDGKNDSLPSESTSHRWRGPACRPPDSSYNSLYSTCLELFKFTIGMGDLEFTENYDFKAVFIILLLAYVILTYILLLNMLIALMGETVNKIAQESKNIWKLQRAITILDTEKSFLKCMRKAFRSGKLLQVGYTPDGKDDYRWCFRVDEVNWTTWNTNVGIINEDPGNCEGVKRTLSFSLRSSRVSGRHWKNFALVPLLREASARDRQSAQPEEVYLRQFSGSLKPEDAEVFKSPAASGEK

As to `CC1CCN(c2nc(C(F)(F)F)ccc2CNC(=O)NCc2ccc(CNS(C)(=O)=O)c(F)c2)CC1`, the values for the Ki in experiment [1] and in experiment [2] were 0.41 µM and 0.199 µM, respectively. Moreover, the EC50 result in experiment [3] is “Not Active”.

Regarding `CC1CCN(c2nc(C(F)(F)F)ccc2CCNC(=O)C(C)c2ccc(NS(C)(=O)=O)c(F)c2)CC1` (stereo unspecified), the Ki (commonly a measure of affinity in units of concentration, obtained from inhibition or displacement) in experiment [1] amounted to 0.054 µM; in experiment [2], 0.095 µM. Also, the EC50 entry in experiment [3] is given as “Not Active”.

Consider `CC1CCN(c2nc(C(F)(F)F)ccc2CNC(=O)[C@@H](C)c2ccc(NS(C)(=O)=O)c(F)c2)CC1`, for which the EC50 result in experiment [3] is reported as “Not Active”.

For the compound `CC1CCN(c2nc(C(F)(F)F)ccc2CNC(=O)NC(C)c2ccc(NS(C)(=O)=O)c(F)c2)CC1` (stereo unspecified), the Ki in experiment [1] amounted to 0.0316 µM; in experiment [2], 0.0281 µM. Besides, in experiment [3], the EC50 entry is listed as “Not Active”.

As to `CC1CCN(c2nc(C(F)(F)F)ccc2CCNC(=O)Nc2ccc(NS(C)(=O)=O)c(F)c2)CC1`, the Activity in experiment [4] came to 29%. The compound also returned a Ki in experiment [1] of 0.21 µM. Moreover, the inhibition (as a rule, the relative decrease from the control value, in per cent) in experiment [5] was 49%.

As to `CC1CCN(c2nc(C(F)(F)F)ccc2CNC(=O)N(C)c2ccc(NS(C)(=O)=O)c(F)c2)CC1`, the Ki in experiment [1] was determined as 1.16 µM; in experiment [2], 0.059 µM. The EC50 result in experiment [3] is listed as “Not Active”.

For `CC1CCN(c2nc(C(F)(F)F)ccc2CNC(=O)Nc2ccc(NS(C)(=O)=O)c(F)c2)CC1`, the figures for the Ki in experiment [1] and in experiment [2] were 0.083 µM and 0.149 µM, respectively. Besides, the EC50 entry in experiment [3] is listed as “Not Active”.

Turning to `CC1CCN(c2nc(C(F)(F)F)ccc2CNC(=O)C(C)c2ccc(CNS(C)(=O)=O)c(F)c2)CC1` (stereo unspecified), the Ki is 0.23 µM in experiment [1] and 0.0276 µM in experiment [2]. Moreover, the EC50 result in experiment [3] is “Not Active”.

Turning to `CC1CCN(c2nc(C(F)(F)F)ccc2CNC(=O)Nc2ccc(CNS(C)(=O)=O)c(F)c2)CC1`, the Ki in experiment [1] was determined as 0.00677 µM; in experiment [2], 0.0125 µM. Further, the EC50 entry in experiment [3] is reported as “Not Active”.

`CC1CCN(c2nc(C(F)(F)F)ccc2CNC(=O)C(C)c2ccc(NS(C)(=O)=O)c(F)c2)CC1` (stereo unspecified): the EC50 result in experiment [3] is recorded as “Not Active”.

On to `CC1CCN(c2nc(C(F)(F)F)ccc2CNC(=O)NCc2ccc(NS(C)(=O)=O)c(F)c2)CC1`, for which the EC50 entry in experiment [3] is “Not Active”.

For the compound `Cc1cccc(N(C(=O)NCc2ccc(C(F)(F)F)nc2N2CCC(C)CC2)c2ccc(NS(C)(=O)=O)c(F)c2)c1`, the inhibition constant (Ki) in experiment [1] is 0.49 µM; in experiment [6], 2.2 µM; in experiment [7], 0.86 µM. Besides, the EC50 entry in experiment [3] is “Not Active”.
